From PMC4805780 (International Journal for Parasitology: Drugs and Drug …, 2016)
Entries after “also recorded” stand apart in the source; their conditions may differ. Read-outs that look alike come from different tables or passages of the source. Blank lines part the entries; values can stand above or below the molecule they belong to.

What was measured:
HcPMT1 = biological target: T1, HcPMT1 (Haemonchus contortus, UniProt A0A2Z1FIB9); test: Methyltransferase HT activity kit assay, HcPMT1 as sole enzyme; assay type: biochemical
T1 sequence (A0A2Z1FIB9 1-349): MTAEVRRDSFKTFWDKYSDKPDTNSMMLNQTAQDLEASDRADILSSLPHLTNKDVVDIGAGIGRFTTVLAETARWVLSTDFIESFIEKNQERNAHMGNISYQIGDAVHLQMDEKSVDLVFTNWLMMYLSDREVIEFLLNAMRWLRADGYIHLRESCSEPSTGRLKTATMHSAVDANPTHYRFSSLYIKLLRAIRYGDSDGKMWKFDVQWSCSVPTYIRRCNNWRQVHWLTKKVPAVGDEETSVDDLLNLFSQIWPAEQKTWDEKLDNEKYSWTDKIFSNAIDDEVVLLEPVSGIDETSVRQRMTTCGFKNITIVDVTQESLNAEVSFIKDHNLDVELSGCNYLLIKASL

[1] = biological target: T2, HcPMT1 + HcPMT2 combination (Haemonchus contortus, UniProt A0A2Z1FIB9+U5HK48); test: Methyltransferase HT activity kit assay, HcPMT1 + HcPMT2 combination; assay type: biochemical; details: for IC50: read-out: HcPMT1 + HcPMT2 Activity inhibition IC50, 11 μg/ml each enzyme, 95 μM SAM, 160 μM phosphoethanolamine
T2 sequence (A0A2Z1FIB9 1-349): T1 sequence (A0A2Z1FIB9 1-349)
T2 sequence (U5HK48 3-433): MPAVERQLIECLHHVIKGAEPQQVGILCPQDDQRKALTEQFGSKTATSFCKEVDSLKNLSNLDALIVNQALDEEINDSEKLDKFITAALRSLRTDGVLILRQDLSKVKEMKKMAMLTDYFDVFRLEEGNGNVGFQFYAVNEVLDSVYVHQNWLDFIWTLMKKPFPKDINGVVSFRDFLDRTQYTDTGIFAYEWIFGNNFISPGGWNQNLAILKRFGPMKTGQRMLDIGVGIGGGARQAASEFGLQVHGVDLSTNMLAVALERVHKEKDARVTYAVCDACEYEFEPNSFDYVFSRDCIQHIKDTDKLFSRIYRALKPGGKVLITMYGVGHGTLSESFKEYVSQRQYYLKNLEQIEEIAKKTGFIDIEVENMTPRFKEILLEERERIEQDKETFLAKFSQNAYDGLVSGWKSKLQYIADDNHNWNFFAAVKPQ
Method in brief: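 His-tagged recombinant HcPMT1 and HcPMT2 from E. coli BL21-CodonPlus-DE3-RIL, Ni-affinity purified, dialysed in 5 mM Hepes-KOH pH 7.8 with 0.5 mM DTT. Fluorescent SAM-dependent methyltransferase kit, 11 µg/ml each enzyme, 95 µM SAM, 160 µM phosphoethanolamine. Rising test compound from DMSO stock; DMSO-only reactions as uninhibited. Triplicate, 24 °C, 45 min shaking, then kit positive-control mix 10 min. Isopropanol stop; fluorescence 380ex/520em. % inhibition against uninhibited mean RFU; IC50 by nonlinear regression.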

[2] = tested on: H. contortus third-stage (L3) larvae; test: Anthelmintic effect on motility of third-stage larvae in culture; design: species or system Haemonchus contortus; details: for anthelmintic effect against larvae: data not shown
Method in brief: (§1)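 Adult females freshly taken from goat abomasum, or L3 larvae Baermann-extracted from 10-day, 21 °C faecal cultures; both PCR-confirmed as H. contortus. 100 worms per dish, in triplicate, in 20 ml RPMI-1640 with 2% glucose and antibiotics, pH 6.8. Rising test-compound concentrations, with DMSO and untreated controls; 37 °C, 5% CO2, 36 h. Worms light-stimulated 5 min at 37 °C. 50 scored per dish as very motile, sluggish or immotile. IC50 from % non-motile by nonlinear regression.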

[3] = tested on: adult H. contortus female worms; test: Anthelmintic effect on motility of adult female worms in culture; design: species or system Haemonchus contortus; details: for anthelmintic effect against adult worms: all concentrations up to a maximum of 80 μM
Method in brief: as §1

MonoMac6 cells = test: WST-1 cytotoxicity assay in mammalian cells; assay type: cell-based, human; details: read-out: cytotoxic IC50; mammalian monocytic cells, 48 h
Method in brief: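 MonoMac6 cells seeded at 10⁴/well in phenol-red-free RPMI-1640 with 10% FCS, 2.05 mM L-glutamine, nonessential amino acids, OPI supplement and 1% penicillin-streptomycin. Test compound at rising concentrations in triplicate, with DMSO-only controls; 48 h, 37 °C, 5% CO2. WST-1 added, 1 h at 37 °C. Supernatant transferred and formazan read as absorbance at 420 nm.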

P. falciparum PMT = details: previous studies ref Bobenchik et al., 2013; cited from earlier work
P. falciparum = details: ref Bobenchik et al., 2013; cited from earlier work
[4] = all concentrations up to a maximum of 80 μM

- IC50 (HcPMT1; read-out: HcPMT1 Activity inhibition IC50, HcPMT1 alone, 95 μM SAM, 160 μM phosphoethanolamine): 8.3 ± 1.1 µM
- concentration with highest inhibitory effect on HcPMT1 and HcPMT2 activity [1]: 8 µM
- IC50 [1]: 5.1 ± 1.8 µM
Molecule: Hydrazinecarbothioamide, N,N-dipropyl- 2-(2-pyridinemethylene)-, (N,N,S)-copper(II) chloride complex, (SP-4-3)- [NSC-641296]
- concentration from which significant decrease in very motile larvae was observed ([2]; 36 h, P < 0.05): 4 µM
- cytotoxic IC50 relative to anthelmintic IC50 against larvae ([2]; MonoMac6 IC50 vs larvae IC50): 2 fold
- percentage of sluggishly motile larvae relative to very motile ([2]; above 4 μM, 36 h): at least 2.7 fold
- percentage of immotile worms relative to very motile worms ([2]; at 22 μM, larvae, 36 h): 4 fold
- percentage of sluggishly motile worms relative to very motile ([2]; from 14 μM and above, larvae, 36 h): at least 3 fold
- cytotoxic IC50 relative to anthelmintic IC50 against adult worms ([3]; MonoMac6 IC50 vs adult worm IC50): 4 fold
- percentage of immotile worms relative to motile worms ([3]; at 8 μM and above, adult worms, 36 h): at least 2 fold
- change in number of motile adult worms ([3]; at 8 μM, 36 h): decrease by half
- IC50 (MonoMac6 cells): 29 ± 2.1 µM

- IC50 (HcPMT1): 5.9 ± 0.9 µM
- concentration with highest inhibitory effect on HcPMT1 and HcPMT2 activity [1]: 5 µM
- IC50 [1]: 2.8 ± 0.6 µM
Molecule: O=C1C=C(NCCc2cc(Br)c(O)c(Br)c2)C(=O)c2ncccc21 [NSC-668394, 5,8-Quinolinedione, 7-[[2-(3,5-dibromo-4-hydroxyphenyl)ethyl]amino]-]
- anthelmintic effect against larvae ([2]; up to 60 μM): did not show any anthelmintic activity
- anthelmintic effect against adult H. contortus ([3]; up to 60 μM, data not shown): did not show any anthelmintic activity

Molecule: CC(=NNC(=[Se])N1CC2CCC(CC2)C1)c1ccccn1 [NSC-323241, 3-Azabicyclo[3.2.2]nonane-3-carboselenoic acid, [1-(2-pyridinyl)ethylidene]hydrazide]
- inhibitory effect against the activity of HcPMT1 as the sole enzyme (HcPMT1): did not have any significant inhibitory effect; also recorded: had no inhibitory effect
- inhibition at 12 µM ([1]; read-out: maximum inhibition rate of combined activity of HcPMT1 and HcPMT2): 21%
- anthelmintic effect against larvae [2, 4]: did not show any anthelmintic effect
- anthelmintic effect against adult worms ([3]; data not shown): did not show any anthelmintic effect
- inhibitory effect against catalytic activity of P. falciparum PMT (P. falciparum PMT): significant inhibitory effect
- antiparasitic activity against P. falciparum (P. falciparum): significant antiparasitic activity

- inhibition at 15 µM ([1]; read-out: maximum inhibition of combined activity of HcPMT1 and HcPMT2): 12%
Molecule: S=C(CSc1ccccc1)Nc1cccc2ccccc12 [NSC-158011, N-naphthalen-1-yl-2-phenylsulfanylethanethioamid]
- inhibitory effect against the activity of HcPMT1 as the sole enzyme (HcPMT1): did not have any significant inhibitory effect; also recorded: had no inhibitory effect
- anthelmintic effect against larvae [2, 4]: did not show any anthelmintic effect
- anthelmintic effect against adult worms ([3]; data not shown): did not show any anthelmintic effect
- inhibitory effect against catalytic activity of P. falciparum PMT (P. falciparum PMT): significant inhibitory effect
- antiparasitic activity against P. falciparum (P. falciparum): significant antiparasitic activity
